The results in this text go back to PMC4253050 (Cellular signalling, 2014).

The target in assay [1] is T1, kB2R (Homo sapiens, UniProt P30411).
T1 sequence (P30411 1-391): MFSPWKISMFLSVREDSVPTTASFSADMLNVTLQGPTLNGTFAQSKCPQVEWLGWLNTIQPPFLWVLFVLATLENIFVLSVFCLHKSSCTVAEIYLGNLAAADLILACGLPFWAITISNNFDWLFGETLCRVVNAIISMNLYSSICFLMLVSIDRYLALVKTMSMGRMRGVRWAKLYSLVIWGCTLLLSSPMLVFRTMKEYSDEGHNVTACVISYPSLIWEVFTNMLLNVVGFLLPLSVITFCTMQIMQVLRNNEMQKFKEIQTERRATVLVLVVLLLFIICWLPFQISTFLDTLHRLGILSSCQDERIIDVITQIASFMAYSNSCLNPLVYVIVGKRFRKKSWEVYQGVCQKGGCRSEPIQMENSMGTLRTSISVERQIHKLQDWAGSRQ
The assay can be described thus: Intracellular Ca2+ response. The format is cell-based. As to conditions: HEK cells stably expressing kB1R and kB2R; first 1 μM DAKD, then 1 μM KD.

Assay [2] concerns the target T2, kB1R (Homo sapiens, UniProt P46663).
T2 sequence (P46663 1-353): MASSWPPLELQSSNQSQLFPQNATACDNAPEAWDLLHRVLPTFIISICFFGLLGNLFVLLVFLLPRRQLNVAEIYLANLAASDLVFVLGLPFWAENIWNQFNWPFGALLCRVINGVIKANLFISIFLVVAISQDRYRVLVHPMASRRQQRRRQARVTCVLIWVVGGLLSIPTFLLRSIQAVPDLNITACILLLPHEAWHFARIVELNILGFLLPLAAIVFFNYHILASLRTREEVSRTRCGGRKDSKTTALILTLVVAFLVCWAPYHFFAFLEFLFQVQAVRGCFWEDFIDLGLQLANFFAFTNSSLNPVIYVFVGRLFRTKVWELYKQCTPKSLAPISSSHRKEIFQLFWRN
The assay can be described thus: [3H]DAKD binding and endocytosis assay, cell surface kB1R, HEK293 cells. As to conditions: HEK cells stably expressing kB1R and kB2R; 10 min, 37 °C (DAKD 1 μM), no acid wash; 4 nM [3H]DAKD 90 min on ice; n=3. Put shortly: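 Confluent monolayers were rinsed three times in warm PBS and exposed to unlabelled agonist or vehicle (PBS). They were washed with ice-cold PBS, and binding was then done on ice. Cells were washed three times in cold PBS, lysed in 0.2 M NaOH and counted by scintillation. Total binding was taken as label bound in cells given PBS alone.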

The target in assay [3] is T2, kB1R. In words: [3H]Arachidonic acid release, kB1R-mediated, cells co-expressing kB1R and kB2R. The format is cell-based. As to conditions: stably co-expressing HEK cells (so in the source); 1 μM. Put shortly: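 Cells at ~80% confluence were labelled for 18–24 h in growth medium with 0.1% FBS and 1 μCi/ml [³H]arachidonic acid. They were washed three times in HAM's/F12 buffer (HEPES, NaHCO₃, 0.1% fat-free BSA), then incubated with agonist in that buffer at 37 °C. Released label in the collected medium was counted by liquid scintillation.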

For assay [4], the system named is GPCRs coupled with Gαq (LPA). In words: Intracellular Ca2+ response to LPA, HEK cells. The format is cell-based, human. Put shortly:
(§1)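 Cross-desensitization in HEK293 cells stably expressing kB1R, loaded with fura-2 (2 μM, 60 min, 37 °C) on polylysine coverslips. Cells were given thrombin or LPA followed by kB1R agonist, or kB1R agonist first and then thrombin or LPA. [Ca²⁺]i was read as 510 nm emission at 340/380 nm excitation.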

Assay [5] concerns human lung microvascular endothelial cells (HLMVEC). In words: Transendothelial electrical resistance. The format is cell-based. As to conditions: cytokine-treated HLMVEC; 100 nM; BK in the presence of MGTA; n = 4. Put shortly: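 Primary HLMVEC (passage 3–6) were grown to confluence on gold electrodes coated with 10 μg/ml fibronectin. Cells were cytokine-primed for 16 h with IL-1β plus 100 U/ml IFN-γ, then moved to EBM-2 with 1% FBS for 1 h and impedance-monitored (ECIS) until baseline was stable. BK samples were pretreated with 40 μM MGTA. Cells received ±100 nM BK for 10 min, then 100 nM DAKD or vehicle, with or without 200 μM pyrogallol; TER recorded.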

In assay [6] the target is T2, kB1R. In words: Phosphoinositide turnover. The format is cell-based. As to conditions: stably co-expressing HEK cells; 1 μM.
The target of assay [7] is T2, kB1R. The assay can be described thus: Intracellular Ca2+ response. The format is cell-based. As to conditions: for effect of pre-stimulation on kB1R response: kB1R expressing cells, discussion summary. Put shortly: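 Receptor-expressing HEK cells were grown to 80% confluence on polylysine-coated glass coverslips. They were loaded with 2 μM fura-2/AM for 60 min at 37 °C. For pre-stimulation, cells received vehicle or a kinin agonist (e.g. 1 μM BK) for 10 min, then a kB1R agonist. The [Ca²⁺]i rise was quantified as area under the curve and plotted against log dose; n=3, mean ± SE.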

Assay [8] relates to protease activated receptor. The assay can be described thus: Intracellular Ca2+ response to thrombin, HEK cells. The format is cell-based, human. A digest of the protocol:
as §1

Setting [9] is: HEK cells stably expressing kB1R.
[10] abbreviates: HEK cells stably expressing kB1R or kB2R.

Regarding des-Arg^10-kallidin [DAKD], the “calcium response to 1 μM KD added after pre-stimulation with kB1R agonist” value in assay [1] is reported as “second robust increase”. Also, the “inhibition of [3H]-DAKD binding, without acid washing” value in assay [2] was ~ 80%. In assay [3], the “arachidonic acid release response” value is given as “responded robustly”. Moreover, in assay [4] (setting [9]), the “effect of kB1R agonist on calcium response to subsequent LPA” value is “did not reduce the calcium response”. Further, in assay [5], the “increase in TER” value was “substantial and prolonged”. Moreover, the IP3 turnover response result in assay [6] is “responded robustly”.
Turning to des-Arg^9 -HOE-140 [des-Arg-HOE140], in assay [2], the “inhibition of [3H]-DAKD binding, without acid washing” value was ~ 80%.
Consider lysophosphatidic acid [LPA], for which the “effect of LPA on kB1R response to subsequent DAKD” value in assay [7] (setting [9]) was “did not decrease the kB1R response”. For the same substance, the “effect of pre-stimulation on kB1R response” value in assay [7] was “did not reduce the kB1R response”. Further, in assay [4] (HEK cells expressing kB1R), the “increase in [Ca2+]i by LPA” value is given as “relatively lower calcium response than thrombin”. Moreover, the “cross-desensitization between kB1R, kB2R and LPA” value in assay [4] (setting [10]) is reported as “Lack of cross-desensitization”.
As for thrombin, the “effect of thrombin on increase in [Ca2+]i induced by subsequent DABK (1 μM)” value in assay [7] (setting [9]) was “did not inhibit the increase in [Ca^2+]i”. The “effect of pre-stimulation on kB1R response” value in assay [7] is recorded as “did not reduce the kB1R response”. Besides, the “increase in [Ca2+]i by thrombin” value in assay [8] (setting [9]) is “large increase in [Ca^2+]i”. Besides, the “cross-desensitization between kB1R, kB2R and thrombin” value in assay [8] (setting [10]) is “Lack of cross-desensitization”.
